Assays:
Assay type in all cases: functional
[1] = test system: MOLT-4; experiment: Growth inhibition of human MOLT-4 cells incubated for 48 hrs by sulforhodamine B assay; conditions: for CC50: read-out: LC50 (the source's name)
Outline: (§1)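 NCI60 panel at the NCI Developmental Therapeutics Program. Only compounds active in the 10 µM screen went to dose-response testing. GI50, the concentration giving 50% of maximal inhibition of proliferation, and TGI, the concentration giving total growth inhibition, were derived from the dose-response curves.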

[2] = test system: HCC 2998; experiment: Growth inhibition of human HCC 2998 cells assessed as cell growth at 100 uM incubated for 48 hrs by sulforhodamine B assay relative to control; conditions: read-out: Activity
Outline: (§2)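 NCI Developmental Therapeutics Program NCI60 panel. Compounds that were active in the 10 µM one-dose screen went on to dose–response testing. Growth at each concentration is expressed relative to untreated control (100%). GI50 (concentration giving 50% of maximal inhibition of proliferation) and TGI (concentration giving total growth inhibition) were derived from the curves.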

[3] = test system: UACC-257; experiment: Growth inhibition of human UACC-257 cells assessed as cell growth at 100 uM incubated for 48 hrs by sulforhodamine B assay relative to control; conditions: read-out: Activity
[4] = test system: RPMI-8226; experiment: Growth inhibition of human RPMI-8226 cells assessed as cell growth at 0.1 uM incubated for 48 hrs by sulforhodamine B assay relative to control; conditions: read-out: Activity
[5] = test system: Malme-3M; experiment: Growth inhibition of human Malme-3M cells assessed as cell growth at 0.1 uM incubated for 48 hrs by sulforhodamine B assay relative to control; conditions: read-out: Activity
[6] = test system: MDA-MB-231; experiment: Growth inhibition of human MDA-MB-231 cells incubated for 48 hrs by sulforhodamine B assay; conditions: for CC50: read-out: LC50 (the source's name); outline: as §1
[7] = test system: MDA-MB-468; experiment: Growth inhibition of human MDA-MB-468 cells assessed as cell growth at 0.01 uM incubated for 48 hrs by sulforhodamine B assay relative to control; conditions: read-out: Activity
[8] = test system: MCF7; experiment: Growth inhibition of human MCF7 cells assessed as cell growth at 1 uM incubated for 48 hrs by sulforhodamine B assay relative to control; conditions: read-out: Activity
[9] = test system: MCF7; experiment: Growth inhibition of human MCF7 cells incubated for 48 hrs by sulforhodamine B assay; conditions: for CC50: read-out: LC50 (the source's name); outline: as §1
[10] = test system: HCT-15; experiment: Growth inhibition of human HCT-15 cells incubated for 48 hrs by sulforhodamine B assay; outline: as §1
[11] = test system: TK-10; experiment: Growth inhibition of human TK-10 cells assessed as cell growth at 0.1 uM incubated for 48 hrs by sulforhodamine B assay relative to control; conditions: read-out: Activity
[12] = test system: NCI-H23; experiment: Growth inhibition of human NCI-H23 cells assessed as cell growth at 1 uM incubated for 48 hrs by sulforhodamine B assay relative to control; conditions: read-out: Activity
[13] = test system: KM12; experiment: Growth inhibition of human KM12 cells assessed as cell growth at 0.1 uM incubated for 48 hrs by sulforhodamine B assay relative to control; conditions: read-out: Activity
[14] = test system: HCC 2998; experiment: Growth inhibition of human HCC 2998 cells incubated for 48 hrs by sulforhodamine B assay; conditions: for CC50: read-out: LC50 (the source's name)
[15] = test system: OVCAR-5; experiment: Growth inhibition of human OVCAR-5 cells assessed as cell growth at 0.1 uM incubated for 48 hrs by sulforhodamine B assay relative to control; conditions: read-out: Activity
[16] = test system: NCI-H23; experiment: Growth inhibition of human NCI-H23 cells assessed as cell growth at 100 uM incubated for 48 hrs by sulforhodamine B assay relative to control; conditions: read-out: Activity
[17] = test system: A498; experiment: Growth inhibition of human A498 cells assessed as cell growth at 100 uM incubated for 48 hrs by sulforhodamine B assay relative to control; conditions: read-out: Activity; outline: as §2
[18] = test system: CAKI-1; experiment: Growth inhibition of human CAKI-1 cells assessed as cell growth at 100 uM incubated for 48 hrs by sulforhodamine B assay relative to control; conditions: read-out: Activity; outline: as §2
[19] = test system: SNB-75; experiment: Growth inhibition of human SNB-75 cells assessed as cell growth at 100 uM incubated for 48 hrs by sulforhodamine B assay relative to control; conditions: read-out: Activity
[20] = test system: A549; experiment: Growth inhibition of human A549/ATCC cells incubated for 48 hrs by sulforhodamine B assay; conditions: for CC50: read-out: LC50 (the source's name); outline: as §2
[21] = test system: NCI-H226; experiment: Growth inhibition of human NCI-H226 cells incubated for 48 hrs by sulforhodamine B assay; conditions: for CC50: read-out: LC50 (the source's name); outline: as §1
[22] = test system: A498; experiment: Growth inhibition of human A498 cells incubated for 48 hrs by sulforhodamine B assay; conditions: for CC50: read-out: LC50 (the source's name); outline: as §2
[23] = test system: 786-0; experiment: Growth inhibition of human 786-0 cells assessed as cell growth at 0.01 uM incubated for 48 hrs by sulforhodamine B assay relative to control; conditions: read-out: Activity; outline: as §2
[24] = test system: ACHN; experiment: Growth inhibition of human ACHN cells assessed as cell growth at 1 uM incubated for 48 hrs by sulforhodamine B assay relative to control; conditions: read-out: Activity
[25] = test system: OVCAR-5; experiment: Growth inhibition of human OVCAR-5 cells assessed as cell growth at 100 uM incubated for 48 hrs by sulforhodamine B assay relative to control; conditions: read-out: Activity
[26] = test system: SK-MEL-5; experiment: Growth inhibition of human SK-MEL-5 cells assessed as cell growth at 0.1 uM incubated for 48 hrs by sulforhodamine B assay relative to control; conditions: read-out: Activity
[27] = test system: MDA-MB-231; experiment: Growth inhibition of human MDA-MB-231 cells assessed as cell growth at 100 uM incubated for 48 hrs by sulforhodamine B assay relative to control; conditions: read-out: Activity
[28] = test system: Hs-578T; experiment: Growth inhibition of human Hs-578T cells incubated for 48 hrs by sulforhodamine B assay; conditions: for CC50: read-out: LC50 (the source's name); outline: as §1
[29] = test system: HOP-62; experiment: Growth inhibition of human HOP-62 cells assessed as cell growth at 1 uM incubated for 48 hrs by sulforhodamine B assay relative to control; conditions: read-out: Activity
[30] = test system: SR; experiment: Growth inhibition of human SR cells assessed as cell growth at 0.1 uM incubated for 48 hrs by sulforhodamine B assay relative to control; conditions: read-out: Activity
[31] = test system: HOP-92; experiment: Growth inhibition of human HOP-92 cells assessed as cell growth at 0.1 uM incubated for 48 hrs by sulforhodamine B assay relative to control; conditions: read-out: Activity
[32] = test system: SNB-75; experiment: Growth inhibition of human SNB-75 cells incubated for 48 hrs by sulforhodamine B assay
Outline: (§3)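 NCI DTP 60-line human tumour panel. Dose-response curves were run only for ligands active in the initial 10 µM screen. GI50 (concentration giving 50% of maximal inhibition of proliferation) and TGI (concentration giving total growth inhibition) were derived from these curves.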

[33] = test system: UACC-257; experiment: Growth inhibition of human UACC-257 cells incubated for 48 hrs by sulforhodamine B assay; outline: as §3
[34] = test system: SR; experiment: Growth inhibition of human SR cells assessed as cell growth at 0.01 uM incubated for 48 hrs by sulforhodamine B assay relative to control; conditions: read-out: Activity
[35] = test system: SF-295; experiment: Growth inhibition of human SF-295 cells assessed as cell growth at 0.01 uM incubated for 48 hrs by sulforhodamine B assay relative to control; conditions: read-out: Activity

`COc1cccc(NC(=O)c2sc3nc4c(cc3c2N)CN(Cc2ccccc2)CC4)c1` was tested, and the GI50 [1] was 21.9 µM, the TGI [1] was over 100 µM and the CC50 [1] was over 100 µM. It also gave a growth at 100 µM [2] of 9%, a growth at 100 µM [3] of 21% and a growth at 0.1 µM [4] of 101%. It also gave a growth at 0.1 µM [5] of 89%, a GI50 [6] of 11.4 µM and a TGI [6] of 75.3 µM. For the same compound, the CC50 [6] was over 100 µM, the growth at 0.01 µM [7] was 92% and the growth at 1 µM [8] was 40%. For the same compound, the GI50 [9] was 0.62 µM, the TGI [9] was over 100 µM and the CC50 [9] was over 100 µM. It also gave a GI50 [10] of 0.93 µM, an LC50 [10] of over 100 µM and a TGI [10] of over 100 µM. For the same compound, the growth at 0.1 µM [11] was 104%, the growth at 1 µM [12] was 89% and the growth at 0.1 µM [13] was 98%. It also gave a GI50 [14] of 9.13 µM, a TGI [14] of over 100 µM and a CC50 [14] of over 100 µM. The growth at 0.1 µM [15] was 95%, the growth at 100 µM [16] was -19% and the growth at 100 µM [17] was -47%. It also gave a growth at 100 µM [18] of 11%, a growth at 100 µM [19] of -61% and a GI50 [20] of 3.79 µM. For the same compound, the TGI [20] was 53.8 µM, the CC50 [20] was over 100 µM and the GI50 [21] was 6.03 µM. The TGI [21] was 38.3 µM, the CC50 [21] was over 100 µM and the GI50 [22] was 3.82 µM. The TGI [22] was 24.4 µM, the CC50 [22] was over 100 µM and the growth at 0.01 µM [23] was 90%. It also gave a growth at 1 µM [24] of 92%, a growth at 100 µM [25] of 34% and a growth at 0.1 µM [26] of 90%. For the same compound, the growth at 100 µM [27] was -8%, the GI50 [28] was 2.14 µM and the TGI [28] was 23 µM. The CC50 [28] was over 100 µM, the growth at 1 µM [29] was 74% and the growth at 0.1 µM [30] was 99%. The growth at 0.1 µM [31] was 80%, the GI50 [32] was 1.73 µM and the LC50 [32] was 33.7 µM. The TGI [32] was 4.71 µM, the GI50 [33] was 6.52 µM and the LC50 (concentration killing 50% of cells) [33] was over 100 µM. It also gave a TGI [33] of over 100 µM, a growth at 0.01 µM [34] of 100% and a growth at 0.01 µM [35] of 87%.

With `Cc1cc(C)c(NC(=O)c2sc3nc4c(cc3c2N)CN(Cc2ccccc2)CC4)c(C)c1` the GI50 [1] was 4.15 µM, the TGI [1] was over 100 µM and the CC50 [1] was over 100 µM. It also gave a growth at 100 µM [2] of -21%, a growth at 100 µM [3] of 17% and a growth at 0.1 µM [4] of 100%. The growth at 0.1 µM [5] was 102%, the GI50 [6] was 5.75 µM and the TGI [6] was 58.9 µM. The CC50 [6] was over 100 µM, the growth at 0.01 µM [7] was 99% and the growth at 1 µM [8] was 61%. It also gave a GI50 [9] of 1.61 µM, a TGI [9] of 32.2 µM and a CC50 [9] of over 100 µM. For the same compound, the GI50 [10] was 2.12 µM, the LC50 [10] was over 100 µM and the TGI [10] was over 100 µM. For the same compound, the growth at 0.1 µM [11] was 104%, the growth at 1 µM [12] was 93% and the growth at 0.1 µM [13] was 103%. The GI50 [14] was 5.33 µM, the TGI [14] was 38.4 µM and the CC50 [14] was over 100 µM. It also gave a growth at 0.1 µM [15] of 96%, a growth at 100 µM [16] of 13% and a growth at 100 µM [17] of -2%. It also gave a growth at 100 µM [18] of 4%, a growth at 100 µM [19] of -9% and a GI50 [20] of 4.11 µM. The TGI [20] was over 100 µM, the CC50 [20] was over 100 µM and the GI50 [21] was 4.69 µM. It also gave a TGI [21] of over 100 µM, a CC50 [21] of over 100 µM and a GI50 [22] of 1.31 µM. The TGI [22] was 7.71 µM, the CC50 [22] was over 100 µM and the growth at 0.01 µM [23] was 91%. It also gave a growth at 1 µM [24] of 89%, a growth at 100 µM [25] of 14% and a growth at 0.1 µM [26] of 93%. It also gave a growth at 100 µM [27] of -11%, a GI50 [28] of 2.66 µM and a TGI [28] of 65.9 µM. It also gave a CC50 [28] of over 100 µM, a growth at 1 µM [29] of 81% and a growth at 0.1 µM [30] of 103%. For the same compound, the growth at 0.1 µM [31] was 70%, the GI50 [32] was 2.35 µM and the LC50 [32] was over 100 µM. The TGI [32] was 11 µM, the GI50 [33] was 6.71 µM and the LC50 (concentration killing 50% of cells) [33] was over 100 µM. The TGI [33] was over 100 µM, the growth at 0.01 µM [34] was 100% and the growth at 0.01 µM [35] was 86%.

Reference: ChEMBL document CHEMBL4715736, “Identification of anticancer agents based on the thieno[2,3-b]pyridine and 1H-pyrazole molecular scaffolds” (2016)
